In ChEMBL document CHEMBL5252543, “Ester-prodrugs of ethambutol control its antibacterial activity and provide rapid screening for mycobacterial hydrolase activity” (2017) one finds MIC99 data, which are given here for nine molecules.

What all share (type): functional
What all share (conditions): 72 h, time 3 day

Assay [1] deals with Mycolicibacterium smegmatis. The assay can be described thus: Antimicrobial activity against Mycobacterium smegmatis assessed as bacterial growth inhibition preincubated with PLE and PMSF for 1 hr measured after 3 days by multimode plate reader analysis. Summed up:
(§1)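 MIC99 in M. smegmatis with esterase pretreatment. The highest-concentration sample (50 μg/mL) was preincubated 1 h at RT with pig liver esterase (0.1 mg/mL), alone or with PMSF (1 mM), before serial dilution and 1:1 mixing with M. smegmatis in Middlebrook (final 25 to 0.012 μg/mL). Growth read as A600 after 72 h at 37 °C, 225 rpm.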

Assay [2] deals with Mycolicibacterium smegmatis. The assay can be described thus: Antimicrobial activity against Mycobacterium smegmatis assessed as bacterial growth inhibition measured after 3 days by multimode plate reader analysis. The essentials: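 MIC99 in M. smegmatis broth. Compounds serially diluted in Middlebrook media, then diluted 1:1 with M. smegmatis in Middlebrook (final 25 μg/mL to 0.012 μg/mL). Plates grown 72 h at 37 °C, 225 rpm; growth read as A600.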

Assay [3] relates to Mycolicibacterium smegmatis. Put plainly: Antimicrobial activity against Mycobacterium smegmatis assessed as bacterial growth inhibition preincubated with PLE for 1 hr measured after 3 days by multimode plate reader analysis. Summed up:
as §1

On to `CC[C@@H](COC(=O)C1(C)CC1)NCCN[C@@H](CC)COC(=O)C1(C)CC1.Cl.Cl`, for which the MIC99 – broadly, an inhibitory concentration at the 99% level, which refers to growth in some studies and to a panel of isolates in others – in assay [1] amounted to 25 µg/mL; in assay [2], 13 µg/mL; in assay [3], 0.78 µg/mL.

Consider `CCC(CC)C(=O)OC[C@H](CC)NCCN[C@@H](CC)COC(=O)C(CC)CC.Cl.Cl`, for which the MIC99 was determined as 0.78 µg/mL in assay [1], 1.6 µg/mL in assay [2] and 0.2 µg/mL in assay [3].

Consider `CC[C@@H](COC(=O)C1CCC1)NCCN[C@@H](CC)COC(=O)C1CCC1.Cl.Cl`, for which the results for the MIC99 in assay [1], in assay [2] and in assay [3] were 6.2 µg/mL, 3.1 µg/mL and 0.39 µg/mL, respectively.

For `CC[C@@H](COC(=O)C1CCCC1)NCCN[C@@H](CC)COC(=O)C1CCCC1.Cl.Cl`, the values for the MIC99 in assay [1], in assay [2] and in assay [3] were 1.6 µg/mL, 6.3 µg/mL and 0.098 µg/mL, respectively.

For `CC[C@@H](COC(=O)CC(C)C)NCCN[C@@H](CC)COC(=O)CC(C)C.Cl.Cl`, the results for the MIC99 in assay [1], in assay [2] and in assay [3] were 0.39 µg/mL, 6.3 µg/mL and 0.2 µg/mL, respectively.

Turning to `CC[C@@H](COC(=O)C(C)C)NCCN[C@@H](CC)COC(=O)C(C)C.Cl.Cl`, the MIC99 in assay [1] amounted to 6.3 µg/mL; in assay [2], 6.3 µg/mL; in assay [3] it was 0.39 µg/mL.

Regarding `CCC(=O)OC[C@H](CC)NCCN[C@@H](CC)COC(=O)CC.Cl.Cl`, the MIC99 in assay [1], in assay [2] and in assay [3] was 0.78 µg/mL throughout.

As to `CC[C@@H](COC(=O)C(C)(C)C)NCCN[C@@H](CC)COC(=O)C(C)(C)C.Cl.Cl`, the MIC99 is 6.3 µg/mL in assay [1], 6.3 µg/mL in assay [2] and 0.78 µg/mL in assay [3].

For `CC[C@@H](CO)NCCN[C@@H](CC)CO.Cl.Cl` [ETHAMBUTOL HYDROCHLORIDE], the MIC99 in assay [1], in assay [2] and in assay [3] was 0.098 µg/mL each time.
